Compounds with a hit are over-represented: about 2.2% of the library has one in this group of screens.
Statin myotox sup – protects C2C12 myotubes from simvastatin toxicity; AID 602340; rescue of ATP level, % at 7.49 µM; ATP luminescence, 48 h; scaled: DMSO 0, geranylgeraniol control 100; 0.78% of 330,000 active;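 active = mean ATP rescue above about 67%, or every replicate alone reaching that limit, limit read from the data, passing the limit was not always enough; inconclusive = no clear call, values can overlap the other calls; inactive = mean under the limit and some replicate under it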;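 also: myotubes were challenged with 10 µM simvastatin during compound exposure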
E-sel inducer – E-selectin induction on HUVECs; activation, % at 7.58 µM; P16581; 0.37% of 260,000 active; HUVEC E-selectin immunofluorescence imaging; normalized: neutral wells 0, TNF-alpha wells 100;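 active = mean E-selectin-positive cell signal at least 10% of the positive control, reached in at least 60% of replicates, without over 20% cell loss; inconclusive = no rule given, readout overlaps actives, possibly toxicity-flagged; inactive = the rest, including those meeting only one limit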
Target sequence (P16581 whole entry, looked up): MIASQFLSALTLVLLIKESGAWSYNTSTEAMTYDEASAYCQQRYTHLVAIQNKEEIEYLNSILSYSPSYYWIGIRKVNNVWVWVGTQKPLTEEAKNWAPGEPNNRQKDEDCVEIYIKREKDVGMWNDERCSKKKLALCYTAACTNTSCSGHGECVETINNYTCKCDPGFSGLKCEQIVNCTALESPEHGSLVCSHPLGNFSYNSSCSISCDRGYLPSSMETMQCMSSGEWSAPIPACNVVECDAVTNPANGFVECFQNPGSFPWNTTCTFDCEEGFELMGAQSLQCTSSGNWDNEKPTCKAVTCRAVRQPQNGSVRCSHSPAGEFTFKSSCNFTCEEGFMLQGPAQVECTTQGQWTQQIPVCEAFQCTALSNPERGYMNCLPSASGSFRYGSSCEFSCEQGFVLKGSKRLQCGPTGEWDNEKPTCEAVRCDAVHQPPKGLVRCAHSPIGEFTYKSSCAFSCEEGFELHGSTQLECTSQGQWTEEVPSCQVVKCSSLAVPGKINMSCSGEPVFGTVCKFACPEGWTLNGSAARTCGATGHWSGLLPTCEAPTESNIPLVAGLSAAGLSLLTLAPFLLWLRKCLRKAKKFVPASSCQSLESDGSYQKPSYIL
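Test system: HUVEC; input: 3,000 HUVEC/well; measured by: immunofluorescence imaging; read-out: % PE-positive cells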
DENV2 CPE rescue – DENV2-induced cell death inhibition. DENV2-infected cells, cytopathic effect rescue, plate reader. CPE inhibition, % at 9.99 µM. 1.7% of 350,000 active; in the data active = CPE inhibition above about 20%, passing the limit was not always enough; inconclusive = no clear call, values can overlap the other calls; tested in BHK-21 cells
Each line names hits and unclear results; the compound was inactive in the other large screens; ! = not active in a repeat.

Cc1ccc(C(=O)c2c3ccccc3[n+]([O-])n2CCC(=O)O)cc1	Statin myotox sup 79.6, DENV2 CPE rescue inconclusive
COc1ccccc1CNC(=O)C[C@@H]1C[C@H]2c3cc(NC(=O)Nc4ccc(C(F)(F)F)cc4)ccc3O[C@H]2[C@@H](CO)O1	DENV2 CPE rescue 36
C/C=C/c1cnc2c(c1)C(=O)N([C@@H](C)CO)C[C@@H](C)[C@@H](CN(C)S(=O)(=O)c1cn(C)cn1)O2	none
CC(=O)NC[C@@H]1[C@H](c2ccc(-c3ccccc3)cc2)[C@H](CO)N1C(=O)C1CC1	DENV2 CPE rescue 76.2
C[C@H](CO)N1C[C@H](C)[C@@H](CN(C)Cc2ccc(Cl)c(Cl)c2)Oc2ccc(NC(=O)C3CC3)cc2CC1=O	Statin myotox sup 85.0
O=C(C[C@H]1C[C@H]2c3cc(NC(=O)Cc4ccncc4)ccc3O[C@H]2[C@H](CO)O1)NCc1cccc(F)c1	DENV2 CPE rescue inconclusive
CCCN=C1N(CC)C[C@@H]2[C@@H]3C(=O)N(C)C(=O)[C@@H]3[C@](CC)(C(=O)OC)N12	DENV2 CPE rescue 27.9 (no result: E-sel inducer)
COC(=O)C(C(=O)OC)c1ccccc1NS(=O)(=O)c1ccc(C)cc1	none (no result: Statin myotox sup)
COc1ccc(NC(=O)Nc2ccc3c(c2)C(=O)N([C@H](C)CO)C[C@H](C)[C@H](CN(C)S(=O)(=O)c2ccc(C)cc2)OCCCC[C@@H](C)O3)cc1	none (no result: Statin myotox sup)
COc1ccc2c3c(n(C)c2c1)[C@H](CO)N(C(=O)c1ccc(F)cc1)CC31CN(C)C1	none (no result: Statin myotox sup)
C[C@@H]1CN([C@H](C)CO)C(=O)CCCn2cc(nn2)CO[C@H]1CN(C)S(=O)(=O)c1cccc(F)c1	none
COc1ccccc1-c1noc(-c2ccccc2C(=O)NCc2ccco2)n1	none (no result: E-sel inducer, DENV2 CPE rescue)
COc1ccc(S(=O)(=O)N2CCN(Cc3cccc(Cl)c3)CC2)cc1	Statin myotox sup 105 (no result: E-sel inducer, DENV2 CPE rescue)
C[C@@H]1CN([C@H](C)CO)C(=O)c2cc(NC(=O)Nc3ccc(C(F)(F)F)cc3)ccc2O[C@@H](C)CCCCO[C@@H]1CN(C)C(=O)Nc1cccc2ccccc12	none
Cc1cc2nc(-c3ccccc3)c(CC3CCCCC3)n2c(C)c1Br	none (no result: Statin myotox sup)
COc1ccc(C(=O)CCC(=O)NCc2cc(OC)cc(OC)c2)cc1	DENV2 CPE rescue 34.8 (no result: E-sel inducer)
C[C@H](CO)N1C[C@H](C)[C@@H](CN(C)Cc2ccc3c(c2)OCO3)Oc2ccc(NS(=O)(=O)c3ccc(Cl)cc3)cc2CC1=O	none
CC(C)NC(=O)Nc1ccc2c(c1)C(=O)N([C@H](C)CO)C[C@@H](C)[C@H](CN(C)CC1CCCCC1)OCCCC[C@@H](C)O2	none (no result: Statin myotox sup)
Cc1noc(C)c1NC(=O)N(C)C[C@@H]1OCCCC[C@@H](C)Oc2ccc(NS(C)(=O)=O)cc2C(=O)N([C@H](C)CO)C[C@H]1C	none (no result: Statin myotox sup)
C[C@@H]1CCCCO[C@H](CN(C)C(=O)Nc2cccc3ccccc23)[C@@H](C)CN([C@H](C)CO)C(=O)c2cc(NC(=O)Nc3ccc(F)cc3)ccc2O1	none (no result: Statin myotox sup)
CCNC(=O)C[C@@H]1CC[C@@H](NC(=O)C2CC2)[C@H](CO)O1	none
CC(=O)NC[C@@H]1[C@H](c2ccc(-c3ccccc3F)cc2)[C@H](CO)N1C(=O)C1CC1	none
O=C(CC(F)(F)F)N1C[C@@H]2[C@H](c3ccccc31)[C@H](CO)N2C(=O)Cc1ccccc1	none
COc1ccc2c3c([nH]c2c1)[C@@H](CO)N(C(=O)CN(C)C)CC31CN(CC2CCOCC2)C1	none (no result: Statin myotox sup)
CCCNC(=O)N1[C@H](CO)[C@H](c2ccccc2)[C@@H]1CNC(=O)c1ccc(F)cc1	DENV2 CPE rescue 104
C[C@H](CO)N1C[C@H](C)[C@@H](CN(C)Cc2ccc(-c3ccccc3)cc2)Oc2c(NC(=O)Nc3cccc4ccccc34)cccc2C1=O	E-sel inducer 90 (no result: Statin myotox sup, DENV2 CPE rescue)
Cn1cc([N+](=O)[O-])c(C(=O)Nc2ccn(Cc3c(F)c(F)cc(F)c3F)n2)n1	Statin myotox sup 144 (no result: E-sel inducer, DENV2 CPE rescue)
C[C@H](NC(=O)C[C@H]1CC[C@H]2[C@@H](COC[C@@H](O)CN2C(=O)Nc2cccc(F)c2)O1)c1ccccc1	none
N#CCCCSc1nnc(CSc2nc3ccccc3s2)n1-c1ccccc1	Statin myotox sup 102.7 (no result: E-sel inducer, DENV2 CPE rescue)
CC(C)C[C@H](NC(=O)c1nc[nH]c1C(=O)NCCCCCNC(=O)OC(C)(C)C)C(=O)OCc1ccccc1	none
Cc1ccc(-c2nnc(N(C)C(=O)c3cccnc3)s2)cn1	none (no result: E-sel inducer, DENV2 CPE rescue)
O=C(C[C@H]1CC[C@H](NC(=O)Nc2ccccc2)[C@@H](CO)O1)NCc1ccccn1	none
C[C@H](CO)N1C[C@H](C)[C@H](CN(C)Cc2ccc(C(=O)Nc3ccccc3N)cc2)Oc2ccc(NC(=O)Cc3cn(C)c4ccccc34)cc2C1=O	Statin myotox sup 97.5 (no result: E-sel inducer)
C[C@@H]1CN([C@@H](C)CO)S(=O)(=O)c2ccc(C#Cc3ccccc3)cc2O[C@H]1CN(C)C(=O)C1CC1	none
CC(C)Oc1ccc(S(=O)(=O)N2CCOCC2)cc1NC(=O)c1cc([N+](=O)[O-])ccc1N1CCOCC1	DENV2 CPE rescue 72.1
O=C(c1ccncc1)N1CC[C@@H]2[C@@H](CO)Nc3ccc(Br)cc3[C@@H]21	none (no result: DENV2 CPE rescue)
CCCNC(=O)c1c(N)n(-c2cccc(OC)c2)c2nc3ccccc3nc12	Statin myotox sup 105.9 (no result: E-sel inducer, DENV2 CPE rescue)
COc1ccc(NC(=O)N(C)C[C@@H]2Oc3ccc(NC(=O)Nc4ccc(F)cc4)cc3CC(=O)N([C@@H](C)CO)C[C@@H]2C)cc1	DENV2 CPE rescue 49.8
CC(=O)Nc1ccc2c(c1)CCc1ccccc1-2	none
C[C@H](CO)N1C[C@H](C)[C@H](CN(C)Cc2ccc(Cl)c(Cl)c2)Oc2ccc(NC(=O)c3ccncc3)cc2CC1=O	none
CC(=O)N(C)C[C@@H]1Oc2cc(-c3ccccc3C)ccc2S(=O)(=O)N([C@@H](C)CO)C[C@H]1C	none
O=C(Nc1ccc(Cl)cc1)N[C@H]1CC[C@@H](CCn2cc(Cc3ccccc3)nn2)O[C@H]1CO	DENV2 CPE rescue 45.8
COc1ccc(S(=O)(=O)Nc2ccc3c(c2)C(=O)N([C@H](C)CO)C[C@H](C)[C@H](CN(C)S(=O)(=O)c2ccccc2)O3)cc1	none
CCCc1cc(=O)oc2c(C)c(OCC(=O)N3C[C@H]4C[C@@H](C3)c3cccc(=O)n3C4)ccc12	DENV2 CPE rescue 28.7 (no result: E-sel inducer)
C[C@H]1CN([C@@H](C)CO)C(=O)c2ccccc2-c2ccccc2CO[C@H]1CN(C)S(=O)(=O)c1ccccc1	none (no result: Statin myotox sup)
C[C@@H]1CCCCO[C@H](CN(C)C(=O)Cc2ccccc2)[C@H](C)CN([C@@H](C)CO)C(=O)c2cc(NC(=O)CCCN(C)C)ccc2O1	none (no result: Statin myotox sup)
O=C(C[C@@H]1C=C[C@H](NC(=O)Cc2ccccn2)[C@H](CO)O1)NCCCN1CCOCC1	DENV2 CPE rescue 32.6
COc1ccccc1CNC(=O)C[C@@H]1C[C@H]2c3cc(NC(=O)Nc4ccccc4F)ccc3O[C@H]2[C@H](CO)O1	none
C[C@@H]1CN([C@H](C)CO)C(=O)c2cc(NS(=O)(=O)c3ccc(Cl)cc3)ccc2O[C@@H]1CN(C)C(=O)Nc1ccccc1	Statin myotox sup 82.3
O=C(C[C@@H]1CC[C@H](NC(=O)C2CCOCC2)[C@@H](CO)O1)NCc1ccncc1	none (no result: Statin myotox sup)
Cc1noc(C)c1NC(=O)Nc1ccc2c(c1)C(=O)N([C@@H](C)CO)C[C@H](C)[C@@H](CN(C)Cc1ccc3c(c1)OCO3)O2	none (no result: E-sel inducer, DENV2 CPE rescue)
C[C@@H]1CN([C@H](C)CO)S(=O)(=O)c2ccc(C#CC3CC3)cc2O[C@@H]1CN(C)C(=O)c1ccncc1	none (no result: E-sel inducer)
COc1ccccc1CNC(=O)C[C@@H]1C=C[C@@H](NC(C)=O)[C@@H](CO)O1	none
COc1ccc(S(=O)(=O)Nc2ccc3c(c2)C(=O)N([C@H](C)CO)C[C@@H](C)[C@@H](CN(C)Cc2ccc(C(=O)O)cc2)OCCCC[C@H](C)O3)cc1	none (no result: Statin myotox sup)
